{"source": "ChEMBL document CHEMBL4613286", "about": "“Developing Cyclic Opioid Analogues: Fluorescently Labeled Bioconjugates of Biphalin” (ACS Med Chem Lett, 2020)", "key": {"[1]": {"target": "T1, Kappa-type opioid receptor (Homo sapiens, UniProt P41145)", "T1 sequence (P41145 whole entry)": "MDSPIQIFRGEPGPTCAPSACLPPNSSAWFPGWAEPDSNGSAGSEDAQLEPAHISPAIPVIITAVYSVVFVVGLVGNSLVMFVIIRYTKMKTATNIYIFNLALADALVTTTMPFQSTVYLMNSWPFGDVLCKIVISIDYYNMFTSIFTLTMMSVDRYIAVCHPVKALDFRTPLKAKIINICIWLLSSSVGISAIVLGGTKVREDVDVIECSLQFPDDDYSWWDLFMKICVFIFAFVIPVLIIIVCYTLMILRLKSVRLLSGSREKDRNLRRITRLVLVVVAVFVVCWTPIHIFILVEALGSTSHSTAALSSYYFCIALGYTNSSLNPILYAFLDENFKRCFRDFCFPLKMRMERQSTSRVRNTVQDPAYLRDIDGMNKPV", "test": "Agonist activity at human KOR expressed in CHO cell membranes after 1 hr by [35S]GTPgammaS binding assay relative to U50,488", "type": "functional", "procedure,_shortened": "(§1)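 Membranes (15 μg protein) from CHO cells stably expressing human DOR, MOR or KOR, grown in DMEM/F12 with 10% heat-inactivated FBS and G418 selection. Concentration curves of agonist incubated with 0.1 nM 35S-GTPγS for 1 h at 30 °C, then filtered and scintillation counted. […] EC50 and Emax from 3-parameter fit, Hill slope fixed at 1. Mean ± SEM, N = 3.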"}, "[2]": {"target": "T2, Mu-type opioid receptor (Homo sapiens, UniProt P35372)", "T2 sequence (P35372 whole entry)": "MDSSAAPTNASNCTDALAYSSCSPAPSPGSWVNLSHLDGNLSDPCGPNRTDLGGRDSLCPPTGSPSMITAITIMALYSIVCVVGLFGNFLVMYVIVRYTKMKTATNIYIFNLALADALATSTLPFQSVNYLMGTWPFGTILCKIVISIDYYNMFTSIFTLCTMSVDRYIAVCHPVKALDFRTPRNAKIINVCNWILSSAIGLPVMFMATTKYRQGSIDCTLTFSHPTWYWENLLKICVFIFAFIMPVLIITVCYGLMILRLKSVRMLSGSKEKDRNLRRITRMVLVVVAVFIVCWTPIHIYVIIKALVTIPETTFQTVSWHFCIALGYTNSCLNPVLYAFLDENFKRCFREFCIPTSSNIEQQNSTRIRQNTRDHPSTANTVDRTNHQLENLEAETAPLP", "test": "Agonist activity at human MOR expressed in CHO cell membranes after 1 hr by [35S]GTPgammaS binding assay relative to DAMGO", "type": "functional", "procedure,_shortened": "as §1"}, "[3]": {"target": "T2, Mu-type opioid receptor", "test": "Displacement of [3H]diprenorphine human MOR expressed in CHO cell membranes after 1 hr by micro beta2 scintillation counting method", "type": "cell-based"}, "[4]": {"target": "T2, Mu-type opioid receptor", "test": "Agonist activity at human MOR expressed in CHO cell membranes after 1 hr by [35S]GTPgammaS binding assay", "type": "functional", "procedure,_shortened": "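Membranes (15 μg protein) from CHO cells stably expressing human DOR, MOR or KOR, grown in DMEM/F12 with 10% heat-inactivated FBS and G418 selection. Concentration curves of agonist incubated with 0.1 nM 35S-GTPγS for 1 h at 30 °C, then filtered and scintillation counted. EC50 and Emax from 3-parameter fit, Hill slope fixed at 1. Mean ± SEM, N = 3.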"}, "[5]": {"species_on_record": "Homo sapiens", "test": "Selectivity index, ratio of Ki for displacement of [3H]diprenorphine human mu opioid receptor expressed in CHO cell membranes to Ki for displacement of [3H]diprenorphine human delta opioid receptor expressed in CHO cell membranes"}, "[6]": {"target": "T3, Delta-type opioid receptor (Homo sapiens, UniProt P41143)", "T3 sequence (P41143 whole entry)": "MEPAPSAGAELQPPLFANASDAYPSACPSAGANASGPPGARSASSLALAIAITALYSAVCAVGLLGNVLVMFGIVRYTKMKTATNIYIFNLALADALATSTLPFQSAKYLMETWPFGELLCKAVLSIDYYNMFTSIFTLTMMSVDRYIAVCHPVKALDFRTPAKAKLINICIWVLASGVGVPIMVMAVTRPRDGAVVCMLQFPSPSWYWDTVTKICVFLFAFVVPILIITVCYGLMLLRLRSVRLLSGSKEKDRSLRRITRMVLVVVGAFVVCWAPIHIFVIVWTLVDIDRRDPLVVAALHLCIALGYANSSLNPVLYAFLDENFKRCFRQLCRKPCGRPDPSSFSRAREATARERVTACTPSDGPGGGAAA", "test": "Agonist activity at human DOR expressed in CHO cell membranes after 1 hr by [35S]GTPgammaS binding assay", "type": "functional", "procedure,_shortened": "as §1"}, "[7]": {"target": "T3, Delta-type opioid receptor", "test": "Displacement of [3H]diprenorphine human delta opioid receptor expressed in CHO cell membranes after 1 hr by micro beta2 scintillation counting method"}, "[8]": {"target": "T1, Kappa-type opioid receptor", "test": "Agonist activity at human KOR expressed in CHO cell membranes after 1 hr by [35S]GTPgammaS binding assay", "type": "functional", "procedure,_shortened": "as §1"}, "[9]": {"target": "T3, Delta-type opioid receptor", "test": "Agonist activity at human DOR expressed in CHO cell membranes after 1 hr by [35S]GTPgammaS binding assay relative to SNC80", "type": "functional", "procedure,_shortened": "as §1"}, "[10]": {"target": "T1, Kappa-type opioid receptor", "test": "Displacement of [3H]diprenorphine human kappa opioid receptor expressed in CHO cell membranes after 1 hr by micro beta2 scintillation counting method", "procedure,_shortened": "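Membranes (20–25 μg protein) from CHO cells expressing human DOR or KOR were incubated 1 h at rt with concentration curves of compound and fixed 3H-diprenorphine (1.2–4.6 nM). Incubations ended by rapid GF/B filtration, then scintillation counted. […] Ki from one-site competition fit using the radioligand KD measured in each cell line. Mean ± SEM, N = 3.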"}}, "data": [{"smiles": "Cc1cc(=O)oc2ccc(N3C(=O)C4=C(SC[C@@H](NC(=O)[C@@H](N)Cc5ccc(O)cc5)C(=O)NCC(=O)N[C@@H](Cc5ccccc5)C(=O)NNC(=O)[C@H](Cc5ccccc5)NC(=O)CNC(=O)[C@H](NC(=O)[C@@H](N)Cc5ccc(O)cc5)CS4)C3=O)cc12", "values": [{"measurement": "Emax", "setting": "[1]", "result": 50, "unit": "%"}, {"measurement": "Emax", "setting": "[2]", "result": 80, "unit": "%"}, {"measurement": "Ki", "setting": "[3]", "result": 0.79, "unit": "µM"}, {"measurement": "EC50", "setting": "[4]", "result": 0.29, "unit": "µM"}, {"measurement": "Ratio Ki", "setting": "[5]", "result": "5 to 8"}, {"measurement": "EC50", "setting": "[6]", "result": 0.19, "unit": "µM"}, {"measurement": "Ki", "setting": "[7]", "result": 0.12, "unit": "µM"}, {"measurement": "EC50", "setting": "[8]", "result": 4.1, "unit": "µM"}, {"measurement": "Emax", "setting": "[9]", "result": 55, "unit": "%"}, {"measurement": "Ki", "setting": "[10]", "result": "> 3.33", "unit": "µM"}]}, {"smiles": "Cc1cc(=O)oc2cc(NC(=O)CCN3C(=O)C4=C(SC[C@@H](NC(=O)[C@@H](N)Cc5ccc(O)cc5)C(=O)NCC(=O)N[C@@H](Cc5ccccc5)C(=O)NNC(=O)[C@H](Cc5ccccc5)NC(=O)CNC(=O)[C@H](NC(=O)[C@@H](N)Cc5ccc(O)cc5)CS4)C3=O)ccc12", "values": [{"measurement": "Emax", "setting": "[1]", "result": 60, "unit": "%"}, {"measurement": "Emax", "setting": "[2]", "result": 120, "unit": "%"}, {"measurement": "Ki", "setting": "[3]", "result": 0.51, "unit": "µM"}, {"measurement": "EC50", "setting": "[4]", "result": 0.27, "unit": "µM"}, {"measurement": "Ratio Ki", "setting": "[5]", "result": "5 to 8"}, {"measurement": "EC50", "setting": "[6]", "result": 0.25, "unit": "µM"}, {"measurement": "Ki", "setting": "[7]", "result": 0.098, "unit": "µM"}, {"measurement": "EC50", "setting": "[8]", "result": 1, "unit": "µM"}, {"measurement": "Emax", "setting": "[9]", "result": 62, "unit": "%"}, {"measurement": "Ki", "setting": "[10]", "result": "> 3.33", "unit": "µM"}]}, {"smiles": "CN(C)c1cccc2c(S(=O)(=O)NCCN3C(=O)C4=C(SC[C@@H](NC(=O)[C@@H](N)Cc5ccc(O)cc5)C(=O)NCC(=O)N[C@@H](Cc5ccccc5)C(=O)NNC(=O)[C@H](Cc5ccccc5)NC(=O)CNC(=O)[C@H](NC(=O)[C@@H](N)Cc5ccc(O)cc5)CS4)C3=O)cccc12", "values": [{"measurement": "Emax", "setting": "[1]", "result": 46, "unit": "%"}, {"measurement": "Emax", "setting": "[2]", "result": 79, "unit": "%"}, {"measurement": "Ki", "setting": "[3]", "result": 0.091, "unit": "µM"}, {"measurement": "EC50", "setting": "[4]", "result": 0.021, "unit": "µM"}, {"measurement": "Ratio Ki", "setting": "[5]", "result": "5 to 8"}, {"measurement": "EC50", "setting": "[6]", "result": 0.04, "unit": "µM"}, {"measurement": "Ki", "setting": "[7]", "result": 0.015, "unit": "µM"}, {"measurement": "EC50", "setting": "[8]", "result": 0.46, "unit": "µM"}, {"measurement": "Emax", "setting": "[9]", "result": 47, "unit": "%"}, {"measurement": "Ki", "setting": "[10]", "result": "> 3.33", "unit": "µM"}]}]}
